Assay results reported in ChEMBL document CHEMBL2057126, “Discovery of new inhibitors of Cdc25B dual specificity phosphatases by structure-based virtual screening” (J Med Chem, 2012).
The source made the active and inactive calls. No cut-off for these calls is given here.

Tests used:
[1] = biological target: T1, M-phase inducer phosphatase 2 (Homo sapiens) (UniProt P30305); experiment: Reversible inhibition of recombinant phosphatase activity of Cdc25B catalytic domain expressed in Escherichia coli BL21(DE3) assessed as residual activity of enzyme measured after 10 fold dilution at 100 uM preincubated for 20 mins
T1 sequence (whole entry): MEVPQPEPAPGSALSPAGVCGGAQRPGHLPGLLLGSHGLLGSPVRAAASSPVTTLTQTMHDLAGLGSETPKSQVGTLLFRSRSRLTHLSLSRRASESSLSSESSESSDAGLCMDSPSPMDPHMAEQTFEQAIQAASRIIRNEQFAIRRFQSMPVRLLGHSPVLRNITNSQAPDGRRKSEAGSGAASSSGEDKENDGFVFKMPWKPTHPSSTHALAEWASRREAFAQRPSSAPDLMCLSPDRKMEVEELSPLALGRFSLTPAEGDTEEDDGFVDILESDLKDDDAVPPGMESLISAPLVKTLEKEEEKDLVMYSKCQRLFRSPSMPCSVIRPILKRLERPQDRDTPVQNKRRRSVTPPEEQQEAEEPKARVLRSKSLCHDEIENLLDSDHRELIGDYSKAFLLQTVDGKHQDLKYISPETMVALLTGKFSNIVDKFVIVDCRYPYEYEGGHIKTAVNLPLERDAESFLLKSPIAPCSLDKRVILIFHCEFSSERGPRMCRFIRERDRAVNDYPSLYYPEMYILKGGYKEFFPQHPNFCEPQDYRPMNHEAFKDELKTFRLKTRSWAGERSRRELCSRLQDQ

[2] = biological target: T2, M-phase inducer phosphatase 3 (Homo sapiens) (UniProt P30307); experiment: Inhibition of recombinant phosphatase activity of Cdc25C catalytic domain expressed in Escherichia coli BL21(DE3) using OMFP as substrate at 100 uM after 15 mins by fluorimetric assay
T2 sequence (whole entry): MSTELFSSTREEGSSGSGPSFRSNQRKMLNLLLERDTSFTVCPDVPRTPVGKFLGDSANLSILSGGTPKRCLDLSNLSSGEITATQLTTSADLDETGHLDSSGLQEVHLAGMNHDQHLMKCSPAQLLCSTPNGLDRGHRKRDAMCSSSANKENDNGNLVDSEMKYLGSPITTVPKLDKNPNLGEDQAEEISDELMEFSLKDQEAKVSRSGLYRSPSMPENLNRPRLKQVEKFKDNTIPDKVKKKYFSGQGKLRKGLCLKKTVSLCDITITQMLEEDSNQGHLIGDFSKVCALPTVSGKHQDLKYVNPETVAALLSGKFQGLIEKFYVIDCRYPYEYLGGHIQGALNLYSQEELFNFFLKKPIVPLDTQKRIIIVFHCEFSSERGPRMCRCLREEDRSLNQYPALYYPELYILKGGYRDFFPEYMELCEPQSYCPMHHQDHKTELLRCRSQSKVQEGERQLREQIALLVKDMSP

[3] = biological target: T1, M-phase inducer phosphatase 2 (Homo sapiens); experiment: Inhibition of recombinant phosphatase activity of Cdc25B catalytic domain expressed in Escherichia coli BL21(DE3) using OMFP as substrate at 100 uM after 15 mins by fluorimetric assay
[4] = biological target: T3, M-phase inducer phosphatase 1 (Homo sapiens) (UniProt P30304); experiment: Inhibition of recombinant phosphatase activity of Cdc25A catalytic domain expressed in Escherichia coli BL21(DE3) using OMFP as substrate at 100 uM after 15 mins by fluorimetric assay
T3 sequence (whole entry): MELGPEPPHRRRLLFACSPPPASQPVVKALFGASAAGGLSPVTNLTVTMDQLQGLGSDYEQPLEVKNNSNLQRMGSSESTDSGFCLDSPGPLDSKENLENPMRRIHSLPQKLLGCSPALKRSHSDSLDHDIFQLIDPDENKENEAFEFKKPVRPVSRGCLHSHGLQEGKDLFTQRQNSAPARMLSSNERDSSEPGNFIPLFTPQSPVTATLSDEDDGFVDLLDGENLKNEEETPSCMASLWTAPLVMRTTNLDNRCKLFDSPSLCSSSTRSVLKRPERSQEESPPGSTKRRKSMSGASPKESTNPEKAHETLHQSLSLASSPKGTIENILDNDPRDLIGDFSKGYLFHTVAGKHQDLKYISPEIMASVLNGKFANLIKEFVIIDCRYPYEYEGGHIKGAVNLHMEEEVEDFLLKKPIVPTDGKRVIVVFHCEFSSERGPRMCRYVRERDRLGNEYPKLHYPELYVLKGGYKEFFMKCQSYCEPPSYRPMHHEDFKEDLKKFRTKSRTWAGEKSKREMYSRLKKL

[5] = biological target: T1, M-phase inducer phosphatase 2 (Homo sapiens); experiment: Reversible inhibition of recombinant phosphatase activity of Cdc25B catalytic domain expressed in Escherichia coli BL21(DE3) assessed as residual activity of enzyme measured after 10 fold dilution at 50 uM preincubated for 20 mins
Outline: (§1)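 Dilution test: Cdc25B pretreated with inhibitor for up to 20 min, mixture diluted 10-fold, and residual phosphatase activity measured to judge reversible versus irreversible inhibition.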

[6] = biological target: T1, M-phase inducer phosphatase 2 (Homo sapiens); experiment: Inhibition of recombinant phosphatase activity of Cdc25B catalytic domain expressed in Escherichia coli BL21(DE3) using OMFP as substrate at 50 uM by spectrofluorimetric analysis
Outline: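 Single-point screen: percent inhibition of Cdc25B phosphatase activity (OMFP hydrolysis) measured with inhibitor at 50 μM.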

[7] = biological target: T4, M-phase inducer phosphatase 2 (Homo sapiens, UniProt P30305); experiment: Inhibition of recombinant phosphatase activity of Cdc25B catalytic domain expressed in Escherichia coli BL21(DE3) using OMFP as substrate by spectrofluorimetric analysis
T4 sequence (P30305 whole entry): T1 sequence (whole entry)

[8] = biological target: T1, M-phase inducer phosphatase 2 (Homo sapiens); experiment: Reversible inhibition of recombinant phosphatase activity of Cdc25B catalytic domain expressed in Escherichia coli BL21(DE3) assessed as residual activity of enzyme measured after 10 fold dilution at 100 uM preincubated for 20 mins
Outline: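 Cdc25B (0.5 μg) preincubated 20 min at room temperature with 100 μM inhibitor or DMSO vehicle, then diluted 10-fold. Residual phosphatase activity was read after adding OMFP substrate and expressed as percent of the untreated control. Mean ± SD of three determinations.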

[9] = biological target: T1, M-phase inducer phosphatase 2 (Homo sapiens); experiment: Irreversible inhibition of recombinant phosphatase activity of Cdc25B catalytic domain expressed in Escherichia coli BL21(DE3) assessed as residual activity of enzyme measured after 10 fold dilution at 50 uM preincubated for 20 mins
Outline: as §1

[10] = biological target: T5, M-phase inducer phosphatase 1 (Homo sapiens, UniProt P30304); experiment: Inhibition of recombinant phosphatase activity of Cdc25A catalytic domain expressed in Escherichia coli BL21(DE3) using OMFP as substrate by Lineweaver-Burk plot analysis
T5 sequence (P30304 whole entry): T3 sequence (whole entry)
Outline: (§2)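 Purified recombinant Cdc25A catalytic domain; phosphatase activity measured as OMFP hydrolysis versus inhibitor concentration to derive IC50, with Ki calculated from kinetic measurements. Results are averages ± SD of three determinations.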

[11] = biological target: T5, M-phase inducer phosphatase 1; experiment: Inhibition of recombinant phosphatase activity of Cdc25A catalytic domain expressed in Escherichia coli BL21(DE3) using OMFP as substrate by spectrofluorimetric analysis
Outline: as §2

[12] = biological target: T4, M-phase inducer phosphatase 2; experiment: Competitive inhibition of recombinant phosphatase activity of Cdc25B catalytic domain expressed in Escherichia coli BL21(DE3) using OMFP as substrate by Lineweaver-Burk plot analysis

SMILES | inhibition [2] | inhibition [3] | inhibition [4] | inhibition [6] | further results
O=C(Nc1ccc2ncccc2c1)Nc1ccc2ncccc2c1 | 48% | 32% | 47% | – | inhibition [1]: Active
CNc1ccc(C(=O)c2ccccc2C(=O)O)cc1[N+](=O)[O-] | – | – | – | 65% | inhibition [5]: Active; IC50 [7]: 7.9 µM
O=C(O)c1cccc(F)c1C(=O)c1ccc2ccccc2c1 | – | – | – | 34% | –
CN(CCC(=O)O)C1=Nc2ccc(Cl)cc2C(c2ccccc2)=[N+]([O-])C1 | 48% | 43% | 28% | – | inhibition [1]: Active
CC1C2C=CC1C(c1c3ccc(=O)c(O)c-3oc3c(O)c(O)ccc13)C2C(=O)O (stereo unspecified) | 98% | 98% | 98% | – | inhibition [8]: Active
O=C(O)c1ccccc1C(=O)c1cccc([N+](=O)[O-])c1 | – | – | – | 17% | –
NS(=O)(=O)c1cc2c(cc1Cl)N=C(CCC(=O)O)NS2(=O)=O | 47% | 41% | 21% | – | inhibition [1]: Active
CC1=NN(c2ccc(S(=O)(=O)O)cc2)C(=O)/C1=C/c1ccc(Cl)cc1 | 54% | 46% | 17% | – | inhibition [1]: Active
O=C(O)c1cccc(Oc2ccc(C(=O)O)c([N+](=O)[O-])c2)c1 | – | – | – | 37% | –
Cn1c(COc2ccccc2C(=O)O)nc2ccccc21 | 35% | 43% | 10% | – | inhibition [1]: Active
O=C(O)c1cccc(Nc2ccccc2C(=O)O)c1 | – | – | – | 18% | –
O=C1C=C(Nc2nc(O)cc(C(=O)O)n2)c2ccccc2C1=O | – | – | – | 60% | inhibition [9]: Active
O=C1C=C(Nc2cccc(C(=O)O)c2)c2ccccc2C1=O | – | – | – | 85% | IC50 [7]: 4.2 µM; inhibition [9]: Active
O=C(O)c1ccccc1C(=O)c1ccc(Cl)c([N+](=O)[O-])c1 | – | – | – | 13% | –
O=C(O)c1ccccc1C(=O)c1ccc(-c2ccccc2)cc1 | – | – | – | 54% | inhibition [5]: Active; IC50 [7]: 23.1 µM
O=C(C(=O)c1ccc(O)c(O)c1)c1ccc(O)c(O)c1 | – | – | – | 22% | –

SMILES | inhibition [2] | inhibition [3] | inhibition [4] | inhibition [6] | further results
CC(=O)c1ccc(C(=O)c2ccccc2C(=O)O)cc1 | – | – | – | 20% | –
O=C(O)c1cc(C(=O)C(=O)c2cc(C(=O)O)c(O)c3ccccc23)c2ccccc2c1O | – | – | – | 26% | –
O=C1C=C(Nc2nc(C(=O)O)cc(=O)[nH]2)c2ccccc2C1=O | – | – | – | – | IC50 [7]: 9.9 µM
O=C(O)C1CCCN1Cc1c[nH]c2ccccc12 (stereo unspecified) | 45% | 37% | 39% | – | –
Nc1ccc(Cc2ccc(N)c(C(=O)O)c2)cc1C(=O)O | – | – | – | 52% | inhibition [5]: Active; IC50 [7]: 23.8 µM
O=C(O)c1ccccc1C(=O)c1ccc(O)c([N+](=O)[O-])c1 | – | – | – | 13% | –
O=C(O)c1ccccc1C(=O)CCC(=O)c1ccccc1C(=O)O | – | – | – | 20% | –
COc1ccc(Cc2ccc3[nH]c(=O)cc(C)c3c2)cc1S(=O)(=O)O | – | – | – | – | Ki [10]: 203 µM; IC50 [11]: 86 µM; IC50 [7]: 133 µM; Ki [12]: 84 µM
Nc1ccc(-c2ccc(Nc3cc(S(=O)(=O)O)c(N)c4c3C(=O)c3ccccc3C4=O)cc2)c(S(=O)(=O)O)c1 | 49% | 89% | 72% | – | –
Nc1ccc(C(=O)O)cc1S(=O)(=O)c1cc(C(=O)O)ccc1N | – | – | – | 62% | inhibition [5]: Active; IC50 [7]: 20.1 µM
COc1cc(O)c(C(=O)c2ccccc2)cc1S(=O)(=O)O | – | – | – | 49% | –
CC(C)(Oc1ccc(-c2cccc3ccccc23)cc1)C(=O)O | 50% | 40% | 47% | – | inhibition [1]: Active
O=C(O)c1ccc(C(=O)c2ccccc2C(=O)O)cc1 | – | – | – | 12% | –
O=C(O)c1ccccc1C(=O)c1cccc2ccccc12 | – | – | – | 41% | –
Sc1ccc2ccccc2c1CNCc1ccccc1 | 53% | 60% | 35% | – | –
O=C(O)c1ccccc1-c1ccccc1C(=O)Nc1ccc2c(c1)nc(O)c1ccccc12 | 48% | 45% | 66% | – | inhibition [1]: Active
